Data as given in ChEMBL document CHEMBL2203241, “Natural product-derived antitumor compound phenethyl isothiocyanate inhibits mTORC1 activity via TSC2” (J Nat Prod, 2012).
Activity calls are given as the source filed them.

Key:
MCF7 [1] = assay: Inhibition of HIF1alpha RNA translation in human MCF7 cells at 10 ug/mL pretreated for 1 hr prior to metabolic labeling by SDS-PAGE analysis; type: functional, cell-based
Method in brief: (§1)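 MCF7 cells held 1 h in DMEM without L-glutamine, cysteine and methionine, with 10% dialysed FCS and 2 mM glutamine. Then pretreated 1 h with compound, cycloheximide 10 μg/mL or DMSO, and labelled 2 h with [35S] amino acids (0.75 MBq/mL) plus CoCl2 100 μM. RIPA lysates immunoprecipitated overnight at 4 °C with anti-HIF1α or isotype IgG; SDS-PAGE, phosphorimaging. Three independent experiments.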

MCF7 [2] = assay: Induction of Akt phosphorylation at threonine 308 in human MCF7 cells after 4 hrs by immunoblotting analysis relative to total Akt; type: cell-based
Method in brief: (§2)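 MCF7 cells given 20 μM compound or DMSO for up to 4 h. Immunoblots for phospho-AKT T308, phospho-AKT S473, total AKT and β-actin. Phospho signals normalised to total AKT; total AKT normalised to β-actin. Mean ± SD of three independent experiments; repeated measures ANOVA with Tukey's test.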

MCF7 [3] = assay: Increase in mTORC2 activity in human MCF7 cells induction of Akt phosphorylation at serine 473 after 4 hrs by immunoblotting analysis; type: cell-based; method in brief: as §2
[4] = target: AMP-activated protein kinase, AMPK (Homo sapiens) (UniProt P54646+O43741+P54619+Q9UGJ0+Q9Y478+Q13131+Q9UGI9); assay: Induction of AMPK phosphorylation at threonine 172 in human MCF7 cells after 3 hrs by immunoblotting analysis; type: cell-based
MEF [5] = assay: Inhibition of growth in wild type MEF cells after 6 days; type: functional, cell-based; settings: Mus musculus, 144 h
Method in brief: (§3)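 Growth assay: p53−/−TSC2−/− and control MEFs plated at 1000 cells/well and treated next day with compound, DMSO or nothing. After 6 days relative cell number read by CellTiter 96 AQueous One, expressed as % of untreated. IC50 from curve fit; mean ± SD of three independent experiments.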

mTORC1 (Homo sapiens) [6] = target: T1, mTORC1 (Homo sapiens) (UniProt P42345+Q8N122+Q9BVC4); assay: Inhibition of mTORC1 in human MCF7 cells assessed as reduction of p70S6K phosphorylation at 20 uM after 15 mins by immunoblotting analysis; type: cell-based
Method in brief: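 MCF7 cells exposed to 20 μM compound or DMSO over a time course; p70 S6K phosphorylation read by immunoblotting.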

mTORC1 (Homo sapiens) [7] = target: T1, mTORC1 (Homo sapiens); assay: Inhibition of mTORC1 in human MCF7 cells assessed as reduction of 4E-BP1 phosphorylation after 3 hrs by immunoblotting analysis; type: cell-based
Method in brief: (§4)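 MCF7 cells exposed to a concentration series, DMSO or nothing for 3 h, then immunoblotted. Repeated measures ANOVA with Tukey's test.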

[8] = target: T2, Hypoxia inducible factors; HIF-1-alpha, HIF-2-alpha (Homo sapiens, UniProt Q16665+Q99814); assay: Inhibition of Serine/threonine-protein kinase mTOR complex 1-mediated HIF1alpha RNA translation in human MCF7 cells pretreated for 1 hr prior to metabolic labeling by SDS-PAGE analysis; type: cell-based; method in brief: as §1
[9] = target: T2, Hypoxia inducible factors; HIF-1-alpha, HIF-2-alpha; assay: Inhibition of Serine/threonine-protein kinase mTOR complex 1-mediated HIF1alpha RNA translation in human MCF7 cells at 20 uM pretreated for 1 hr prior to metabolic labeling by SDS-PAGE analysis; type: cell-based; method in brief: as §1
mTORC1 (Homo sapiens) [10] = target: T1, mTORC1 (Homo sapiens); assay: Inhibition of mTORC1 in human MCF7 cells assessed as reduction of p70S6K phosphorylation at threonine 389 after 3 hrs by immunoblotting analysis; type: cell-based; method in brief: as §4
MCF7 [11] = assay: Inhibition of Akt phosphorylation at threonine 308 in human MCF7 cells at 20 uM after 4 hrs by immunoblotting analysis; type: cell-based; method in brief: as §2
MEF [12] = assay: Inhibition of mTORC1 in PTEN-/- MEF cells assessed as reduction of p70S6K phosphorylation after 3 hrs by immunoblotting analysis; type: cell-based; settings: Mus musculus
Method in brief: (§5)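 PTEN+/+ and PTEN−/− MEFs exposed to a concentration series, DMSO or nothing for 3 h. Immunoblots for phospho-p70 S6K T389, total p70 S6K and β-actin.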

MEF [13] = assay: Effect on mTORC2 in p53-/-TSC2+/+ MEF cells assessed as Akt phosphorylation at serine 473 after 3 hrs by immunoblotting analysis; type: cell-based; settings: Mus musculus
Method in brief: (§6)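 p53−/−TSC2+/+ and p53−/−TSC2−/− MEFs in standard serum-containing medium exposed to compound, DMSO (matched to 20 μM) or nothing for 3 h. Immunoblots probed for phospho-AKT S473, total AKT, phospho-NDRG1 T346 and total NDRG1, with HSC70 as loading control.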

MEF [14] = assay: Effect on mTORC2 in p53-/-TSC2+/+ MEF cells assessed as as NDRG1 phosphorylation at threonine 346 after 3 hrs by immunoblotting analysis; type: cell-based; settings: Mus musculus; method in brief: as §6
MEF [15] = assay: Inhibition of mTORC1 in MEF cells assessed as reduction of p70S6K phosphorylation at threonine 389 at 2.5 to 5 uM after 3 hrs by immunoblotting analysis; type: cell-based; settings: Mus musculus; method in brief: as §5
MEF [16] = assay: Increase in mTORC2 activity in p53-/-TSC2-/- MEF cells assessed as […] in NDRG1 phosphorylation at threonine 346 after 3 hrs by immunoblotting analysis; type: cell-based; settings: Mus musculus; method in brief: as §6
MEF [17] = assay: Inhibition of mTORC1 in p53-/-TSC2-/- MEF cells assessed as reduction of p70S6K phosphorylation at threonine 389 after 3 hrs by immunoblotting analysis; type: cell-based; settings: Mus musculus
Method in brief: (§7)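 p53−/−TSC2+/+ and p53−/−TSC2−/− MEFs in standard serum-containing medium exposed to a concentration series, DMSO (matched to 20 μM) or nothing for 3 h. Immunoblots for phospho-p70 S6K T389, total p70 S6K and β-actin. Mean ± SD of three independent experiments; ANOVA with Tukey's test within each line, t test between lines.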

[18] = target: Mitogen-activated protein kinase; ERK1/ERK2 (Homo sapiens) (UniProt P27361+P28482); assay: Induction of ERK1/2 phosphorylation at threonine 202/tyrosine 204 in human MCF7 cells after 3 hrs by immunoblotting analysis; type: cell-based
MEF [19] = assay: Inhibition of growth in TSC2-deficient MEF cells after 6 days; type: functional, cell-based; settings: Mus musculus, 144 h; method in brief: as §3
MEF [20] = assay: Inhibition of mTORC1 in PTEN+/+ MEF cells assessed as reduction of p70S6K phosphorylation after 3 hrs by immunoblotting analysis; type: cell-based; settings: Mus musculus; method in brief: as §5
MEF [21] = assay: Inhibition of mTORC1 in p53-/-TSC+/+ MEF cells assessed as reduction of p70S6K phosphorylation after 3 hrs by immunoblotting analysis; type: cell-based; settings: Mus musculus; method in brief: as §7
MEF [22] = assay: Inhibition of mTORC1 in p53-/-TSC2+/+ MEF cells assessed as reduction of p70S6K phosphorylation at threonine 389 after 3 hrs by immunoblotting analysis; type: cell-based; settings: Mus musculus; method in brief: as §7
MEF [23] = assay: Increase in mTORC2 activity in p53-/-TSC2-/- MEF cells assessed as […] of Akt phosphorylation at serine 473 after 3 hrs by immunoblotting analysis; type: cell-based; settings: Mus musculus; method in brief: as §6

T1 sequence (Q8N122 whole entry, looked up, other chains not shown): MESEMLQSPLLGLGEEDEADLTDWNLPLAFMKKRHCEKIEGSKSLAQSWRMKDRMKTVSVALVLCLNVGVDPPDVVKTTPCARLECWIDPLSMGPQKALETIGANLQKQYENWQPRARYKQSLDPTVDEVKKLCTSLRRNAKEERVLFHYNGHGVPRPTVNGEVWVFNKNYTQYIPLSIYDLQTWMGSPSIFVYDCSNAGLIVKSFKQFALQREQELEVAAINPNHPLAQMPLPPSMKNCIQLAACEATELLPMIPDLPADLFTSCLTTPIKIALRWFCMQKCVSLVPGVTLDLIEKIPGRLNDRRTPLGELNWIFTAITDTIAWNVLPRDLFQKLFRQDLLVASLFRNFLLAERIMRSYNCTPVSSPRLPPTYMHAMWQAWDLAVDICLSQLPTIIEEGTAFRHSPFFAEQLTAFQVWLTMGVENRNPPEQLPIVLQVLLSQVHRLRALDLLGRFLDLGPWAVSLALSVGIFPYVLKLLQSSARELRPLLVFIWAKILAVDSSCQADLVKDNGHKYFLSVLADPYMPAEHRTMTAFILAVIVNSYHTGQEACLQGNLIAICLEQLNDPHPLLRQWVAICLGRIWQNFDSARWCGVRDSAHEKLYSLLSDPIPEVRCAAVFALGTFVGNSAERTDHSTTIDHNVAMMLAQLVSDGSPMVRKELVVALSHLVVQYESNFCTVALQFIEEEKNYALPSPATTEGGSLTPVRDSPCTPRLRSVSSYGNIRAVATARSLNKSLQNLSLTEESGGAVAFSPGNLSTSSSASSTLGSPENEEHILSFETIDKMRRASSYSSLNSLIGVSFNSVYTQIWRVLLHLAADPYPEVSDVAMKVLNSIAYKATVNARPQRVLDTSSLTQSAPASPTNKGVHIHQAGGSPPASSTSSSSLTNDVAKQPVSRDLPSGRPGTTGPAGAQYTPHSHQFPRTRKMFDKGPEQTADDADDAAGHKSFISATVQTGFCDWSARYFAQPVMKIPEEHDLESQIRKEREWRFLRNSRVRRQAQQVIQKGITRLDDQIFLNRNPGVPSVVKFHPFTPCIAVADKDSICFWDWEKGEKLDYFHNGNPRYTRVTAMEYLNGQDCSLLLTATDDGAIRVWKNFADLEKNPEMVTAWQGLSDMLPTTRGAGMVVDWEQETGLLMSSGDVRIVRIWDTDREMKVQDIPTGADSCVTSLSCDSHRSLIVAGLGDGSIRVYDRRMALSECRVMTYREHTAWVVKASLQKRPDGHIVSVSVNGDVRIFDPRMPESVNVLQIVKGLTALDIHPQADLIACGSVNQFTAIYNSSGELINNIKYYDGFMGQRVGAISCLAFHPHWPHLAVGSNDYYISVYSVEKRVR
T1 sequence (Q9BVC4 whole entry, looked up, other chains not shown): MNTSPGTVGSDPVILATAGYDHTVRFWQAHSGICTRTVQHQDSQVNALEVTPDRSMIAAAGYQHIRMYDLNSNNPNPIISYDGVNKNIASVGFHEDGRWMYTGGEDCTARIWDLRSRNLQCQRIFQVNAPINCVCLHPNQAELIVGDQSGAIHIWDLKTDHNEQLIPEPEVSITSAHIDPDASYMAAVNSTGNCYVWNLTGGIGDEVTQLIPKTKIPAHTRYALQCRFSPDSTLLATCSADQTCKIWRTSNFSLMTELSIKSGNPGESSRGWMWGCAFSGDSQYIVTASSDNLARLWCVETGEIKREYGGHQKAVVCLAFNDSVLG
Chain of Mitogen-activated protein kinase; ERK1/ERK2 (Homo sapiens) (P27361 whole entry, looked up): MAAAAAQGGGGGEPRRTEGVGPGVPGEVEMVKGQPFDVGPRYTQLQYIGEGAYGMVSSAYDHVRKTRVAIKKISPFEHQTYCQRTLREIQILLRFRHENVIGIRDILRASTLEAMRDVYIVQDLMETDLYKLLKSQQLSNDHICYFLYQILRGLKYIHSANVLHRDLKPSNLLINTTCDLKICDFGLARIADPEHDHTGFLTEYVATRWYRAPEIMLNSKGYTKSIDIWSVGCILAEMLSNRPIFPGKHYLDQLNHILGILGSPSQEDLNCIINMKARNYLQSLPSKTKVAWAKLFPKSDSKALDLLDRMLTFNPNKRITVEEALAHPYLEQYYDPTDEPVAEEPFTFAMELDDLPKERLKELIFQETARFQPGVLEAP
Chain of Mitogen-activated protein kinase; ERK1/ERK2 (Homo sapiens) (P28482 whole entry, looked up): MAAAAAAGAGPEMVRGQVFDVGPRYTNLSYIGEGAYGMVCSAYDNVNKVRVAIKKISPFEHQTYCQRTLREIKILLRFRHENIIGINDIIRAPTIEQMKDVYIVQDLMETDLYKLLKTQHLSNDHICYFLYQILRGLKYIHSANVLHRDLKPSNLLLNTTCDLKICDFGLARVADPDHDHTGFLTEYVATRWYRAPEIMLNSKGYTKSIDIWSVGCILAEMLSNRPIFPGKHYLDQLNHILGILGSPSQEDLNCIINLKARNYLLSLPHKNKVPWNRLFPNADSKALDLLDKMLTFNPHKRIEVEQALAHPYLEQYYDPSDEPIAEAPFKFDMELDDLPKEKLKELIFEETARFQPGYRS

C[C@@H]1C[C@@H]([C@H](O)CC2CC(=O)NC(=O)C2)C(=O)[C@@H](C)C1
active: inhibition (MCF7 [1])

S=C=NCCc1ccccc1 [PHENETHYLISOTHIOCYANATE]
3: fold change (FC) (MCF7 [2])
4.7 µM: IC50 (MEF [5])
8 µM: IC50 (MEF [19])
active: Activity (MCF7 [3]) | inhibition (mTORC1 (Homo sapiens) [6]) | inhibition (mTORC1 (Homo sapiens) [7]) | inhibition [9] | inhibition (mTORC1 (Homo sapiens) [10]) | inhibition (MEF [12]) | inhibition (MEF [15]) | Activity (MEF [16]) | Activity [18] | inhibition (MEF [20]) | inhibition (MEF [21]) | inhibition (MEF [22]) | Activity (MEF [23])
7.5 µM: IC50 [8]
inactive: Activity [4] | inhibition (MCF7 [11]) | Activity (MEF [13]) | Activity (MEF [14]) | inhibition (MEF [17])
